From ChEMBL document CHEMBL3864121, “Development of ebsulfur analogues as potent antibacterials against methicillin-resistant Staphylococcus aureus” (Bioorg Med Chem, 2016)
Converted amounts (≈) assume the structure as drawn. The source made the active and inactive calls. No cut-off for these calls is given here.

Tests used:
Assay type in all cases: functional
Staphylococcus aureus [1] = assay: Bacteriostatic activity against methicillin-resistant Staphylococcus aureus S22 at MIC measured up to 3 to 6 hrs by time kill analysis
Staphylococcus aureus [2] = assay: Antibacterial activity against methicillin-resistant Staphylococcus aureus USA200 measured after overnight incubation by broth double-dilution method
Method in brief: (§1)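 MIC by broth double-dilution in liquid Mueller-Hinton medium. Values are reported in µg/mL.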

Staphylococcus aureus [3] = assay: Antibacterial activity against methicillin-resistant Staphylococcus aureus NRS4 measured after overnight incubation by broth double-dilution method; method in brief: as §1
Staphylococcus aureus [4] = assay: Antibacterial activity against methicillin-resistant Staphylococcus aureus C1 measured after overnight incubation by broth double-dilution method; method in brief: as §1
Staphylococcus aureus [5] = assay: Antibacterial activity against methicillin-sensitive Staphylococcus aureus ATCC 6538 measured after overnight incubation by broth double-dilution method; method in brief: as §1
Enterococcus faecalis [6] = assay: Antibacterial activity against Enterococcus faecalis ATCC 29212 measured after overnight incubation by broth double-dilution method
Method in brief: (§2)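 MIC by broth double-dilution in Mueller-Hinton medium. Re-testing at the time-kill inoculum used 1×10^6 CFU/mL.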

Staphylococcus aureus [7] = assay: Antibacterial activity against methicillin-resistant Staphylococcus aureus G14 measured after overnight incubation by broth double-dilution method; method in brief: as §1
Listeria monocytogenes = assay: Antibacterial activity against Listeria monocytogenes ATCC 19115 measured after overnight incubation by broth double-dilution method; method in brief: as §2
Enterococcus faecium = assay: Antibacterial activity against Enterococcus faecium BM4105-RF measured after overnight incubation by broth double-dilution method; method in brief: as §1
Staphylococcus aureus [8] = assay: Antibacterial activity against methicillin-resistant Staphylococcus aureus 2 measured after overnight incubation by broth double-dilution method; method in brief: as §1
Staphylococcus aureus [9] = assay: Antibacterial activity against methicillin-resistant Staphylococcus aureus S22 measured after overnight incubation by broth double-dilution method; method in brief: as §1
Staphylococcus aureus [10] = assay: Antibacterial activity against methicillin-resistant Staphylococcus aureus G6 measured after overnight incubation by broth double-dilution method; method in brief: as §1
Staphylococcus aureus [11] = assay: Antibacterial activity against methicillin-resistant Staphylococcus aureus BRS3 measured after overnight incubation by broth double-dilution method; method in brief: as §1
Acinetobacter baumannii = assay: Antibacterial activity against Acinetobacter baumannii ATCC 19606 measured after overnight incubation by broth double-dilution method; method in brief: as §2
Staphylococcus aureus [12] = assay: Bacteriostatic activity against methicillin-resistant Staphylococcus aureus S22 at 0.5 times MIC measured up to 3 to 6 hrs by time kill analysis
Enterococcus faecalis [13] = assay: Antibacterial activity against Enterococcus faecalis ATCC 49533 measured after overnight incubation by broth double-dilution method; method in brief: as §2
Staphylococcus aureus [14] = assay: Antibacterial activity against methicillin-resistant Staphylococcus aureus USA600 measured after overnight incubation by broth double-dilution method; method in brief: as §1
Staphylococcus aureus [15] = assay: Antibacterial activity against methicillin-resistant Staphylococcus aureus S22 using 1 10^6CFU/ml measured after overnight incubation by broth double-dilution method
Staphylococcus aureus [16] = assay: Antibacterial activity against methicillin-resistant Staphylococcus aureus C14 measured after overnight incubation by broth double-dilution method; method in brief: as §1
Staphylococcus aureus [17] = assay: Antibacterial activity against methicillin-resistant Staphylococcus aureus USA300 measured after overnight incubation by broth double-dilution method; method in brief: as §1
Staphylococcus aureus [18] = assay: Antibacterial activity against methicillin-resistant Staphylococcus aureus NRS51 measured after overnight incubation by broth double-dilution method; method in brief: as §1
Staphylococcus aureus [19] = assay: Antibacterial activity against methicillin-resistant Staphylococcus aureus NRS77 measured after overnight incubation by broth double-dilution method; method in brief: as §1
Staphylococcus aureus [20] = assay: Antibacterial activity against methicillin-resistant Staphylococcus aureus C7 measured after overnight incubation by broth double-dilution method; method in brief: as §1
[21] = test system: Staphylococcus epidermidis; assay: Antibacterial activity against Staphylococcus epidermidis ATCC 12228 measured after overnight incubation by broth double-dilution method; method in brief: as §2
Staphylococcus aureus [22] = assay: Antibacterial activity against methicillin-resistant Staphylococcus aureus C19 measured after overnight incubation by broth double-dilution method; method in brief: as §1
Staphylococcus aureus [23] = assay: Antibacterial activity against methicillin-resistant Staphylococcus aureus G12 measured after overnight incubation by broth double-dilution method; method in brief: as §1
Staphylococcus aureus [24] = assay: Antibacterial activity against methicillin-resistant Staphylococcus aureus C2 measured after overnight incubation by broth double-dilution method; method in brief: as §1
Staphylococcus aureus [25] = assay: Antibacterial activity against methicillin-resistant Staphylococcus aureus USA100 measured after overnight incubation by broth double-dilution method; method in brief: as §1
Staphylococcus aureus [26] = assay: Antibacterial activity against methicillin-resistant Staphylococcus aureus C16 measured after overnight incubation by broth double-dilution method; method in brief: as §1
Enterobacter cloacae = assay: Antibacterial activity against Enterobacter cloacae ATCC 13047 measured after overnight incubation by broth double-dilution method; conditions: subsp. cloacae ATCC 13047; method in brief: as §1
Salmonella enterica = assay: Antibacterial activity against Salmonella enterica ATCC 14028 measured after overnight incubation by broth double-dilution method; method in brief: as §2
Staphylococcus aureus [27] = assay: Antibacterial activity against methicillin-resistant Staphylococcus aureus G1 measured after overnight incubation by broth double-dilution method; method in brief: as §1
[28] = test system: Mycolicibacterium smegmatis; assay: Antibacterial activity against Mycobacterium smegmatis MC2-155 measured after overnight incubation by broth double-dilution method; conditions: str. MC2 155; method in brief: as §1
Staphylococcus aureus [29] = assay: Antibacterial activity against methicillin-resistant Staphylococcus aureus S14 measured after overnight incubation by broth double-dilution method; method in brief: as §1
[30] = test system: Staphylococcus epidermidis; assay: Antibacterial activity against Staphylococcus epidermidis ATCC 35984 measured after overnight incubation by broth double-dilution method; conditions: RP62A; method in brief: as §2
Klebsiella pneumoniae = assay: Antibacterial activity against Klebsiella pneumoniae ATCC 27736 measured after overnight incubation by broth double-dilution method; method in brief: as §1
Escherichia coli = assay: Antibacterial activity against Escherichia coli MC1061 measured after overnight incubation by broth double-dilution method; method in brief: as §1
Staphylococcus aureus [31] = assay: Antibacterial activity against methicillin-resistant Staphylococcus aureus ATCC 33591 measured after overnight incubation by broth double-dilution method; method in brief: as §1
Staphylococcus aureus [32] = assay: Antibacterial activity against methicillin-resistant Staphylococcus aureus S24 measured after overnight incubation by broth double-dilution method; method in brief: as §1
Staphylococcus aureus [33] = assay: Antibacterial activity against methicillin-sensitive Staphylococcus aureus ATCC 29213 measured after overnight incubation by broth double-dilution method; method in brief: as §1
Enterococcus = assay: Antibacterial activity against Vancomycin-resistant Enterococcus measured after overnight incubation by broth double-dilution method; method in brief: as §1
Pseudomonas aeruginosa = assay: Antibacterial activity against Pseudomonas aeruginosa ATCC 27853 measured after overnight incubation by broth double-dilution method; method in brief: as §2
Staphylococcus aureus [34] = assay: Antibacterial activity against methicillin-resistant Staphylococcus aureus 1 measured after overnight incubation by broth double-dilution method; method in brief: as §1
Staphylococcus aureus [35] = assay: Antibacterial activity against methicillin-sensitive Staphylococcus aureus ATCC 25923 measured after overnight incubation by broth double-dilution method; method in brief: as §1
Staphylococcus aureus [36] = assay: Antibacterial activity against methicillin-resistant Staphylococcus aureus S17 measured after overnight incubation by broth double-dilution method; method in brief: as §1

For NCC[C@H](O)C(=O)N[C@@H]1C[C@H](N)[C@@H](O[C@H]2O[C@H](CN)[C@@H](O)[C@H](O)[C@H]2O)[C@H](O)[C@H]1O[C@H]1O[C@H](CO)[C@@H](O)[C@H](N)[C@H]1O [AMIKACIN], the Activity (Staphylococcus aureus [1]) was “Active”, the MIC (Staphylococcus aureus [2]) was 62.5 µg/mL (≈ 107 µM) and the MIC (Staphylococcus aureus [3]) was 31.3 µg/mL (≈ 53.4 µM). It also gave an MIC (Staphylococcus aureus [4]) of 2 µg/mL (≈ 3.42 µM), an MIC (Staphylococcus aureus [5]) of 2 µg/mL (≈ 3.42 µM) and an MIC (Enterococcus faecalis [6]) of 125 µg/mL (≈ 213 µM). The MIC (Staphylococcus aureus [7]) was 31.3 µg/mL (≈ 53.4 µM), the MIC (Listeria monocytogenes) was 3.9 µg/mL (≈ 6.66 µM) and the MIC (Enterococcus faecium) was 125 µg/mL (≈ 213 µM). For the same compound, the MIC (Staphylococcus aureus [8]) was 3.9 µg/mL (≈ 6.66 µM), the MIC (Staphylococcus aureus [9]) was 7.8 µg/mL (≈ 13.3 µM) and the MIC (Staphylococcus aureus [10]) was 15.6 µg/mL (≈ 26.6 µM). For the same compound, the MIC (Staphylococcus aureus [11]) was 62.5 µg/mL (≈ 107 µM), the MIC (Acinetobacter baumannii) was 7.8 µg/mL (≈ 13.3 µM) and the Activity (Staphylococcus aureus [12]) was “Active”. For the same compound, the MIC (Enterococcus faecalis [13]) was greater than 125 µg/mL, the MIC (Staphylococcus aureus [14]) was 62.5 µg/mL (≈ 107 µM) and the Activity (Staphylococcus aureus [15]) was “Active”. For the same compound, the MIC (Staphylococcus aureus [16]) was 31.3 µg/mL (≈ 53.4 µM), the MIC (Staphylococcus aureus [17]) was 62.5 µg/mL (≈ 107 µM) and the MIC (Staphylococcus aureus [18]) was 15.6 µg/mL (≈ 26.6 µM). For the same compound, the MIC (Staphylococcus aureus [19]) was 0.5 µg/mL (≈ 0.854 µM), the MIC (Staphylococcus aureus [20]) was 7.8 µg/mL (≈ 13.3 µM) and the MIC [21] was 31.3 µg/mL (≈ 53.4 µM). It also gave an MIC (Staphylococcus aureus [22]) of 3.9 µg/mL (≈ 6.66 µM), an MIC (Staphylococcus aureus [23]) of 15.6 µg/mL (≈ 26.6 µM) and an MIC (Staphylococcus aureus [24]) of 2 µg/mL (≈ 3.42 µM). The MIC (Staphylococcus aureus [25]) was 62.5 µg/mL (≈ 107 µM), the MIC (Staphylococcus aureus [26]) was 31.3 µg/mL (≈ 53.4 µM) and the MIC (Enterobacter cloacae) was 1 µg/mL (≈ 1.71 µM). It also gave an MIC (Salmonella enterica) of 7.8 µg/mL (≈ 13.3 µM), an MIC (Staphylococcus aureus [27]) of 31.3 µg/mL (≈ 53.4 µM) and an MIC [28] of no more than 0.25 µg/mL. The MIC (Staphylococcus aureus [29]) was 7.8 µg/mL (≈ 13.3 µM), the MIC [30] was 15.6 µg/mL (≈ 26.6 µM) and the MIC (Klebsiella pneumoniae) was 1 µg/mL (≈ 1.71 µM). The MIC (Escherichia coli) was 2 µg/mL (≈ 3.42 µM), the MIC (Staphylococcus aureus [31]) was 31.3 µg/mL (≈ 53.4 µM) and the MIC (Staphylococcus aureus [32]) was 31.3 µg/mL (≈ 53.4 µM). For the same compound, the MIC (Staphylococcus aureus [33]) was 62.5 µg/mL (≈ 107 µM), the MIC (Enterococcus) was 62.5 µg/mL (≈ 107 µM) and the MIC (Pseudomonas aeruginosa) was 31.3 µg/mL (≈ 53.4 µM). For the same compound, the MIC (Staphylococcus aureus [34]) was 31.3 µg/mL (≈ 53.4 µM), the MIC (Staphylococcus aureus [35]) was no more than 0.25 µg/mL and the MIC (Staphylococcus aureus [36]) was 31.3 µg/mL (≈ 53.4 µM).
